Screening results as filed in PubChem BioAssay.
Compounds with a hit are over-represented: about 1.1% of the library has one in this group of screens.
Diaph inh CS: inhibits diaphorase or chemically oxidizes, flagging diaphorase assay artifacts. diaphorase resazurin-to-resorufin fluorescence, NADH, 16 min; bacterial (C. kluyveri) enzyme, not human. inhibition, % at 20 µM. 190,000 tested, 0.69% active;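 active means primary screen inhibition at 20 µM above a set limit, cut at about 50% in these data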;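 further: plate controls were DMSO with full reaction for no effect and wells lacking NADH for full effect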
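Test system: diaphorase enzyme from Clostridium kluyveri; amount: diaphorase at 0.14 U/mL in enzyme working solution; detection: fluorescence of resorufin formed from resazurin, Ex 544/Em 590 nm; times: reaction incubation of 16 min at room temperature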
G6PDH counter: inhibits Leuconostoc G6PDH, flagging false hits in G6PDH-based assays. 200,000 tested, 0.12% active. inhibition, % at 5 µM. Purified L. mesenteroides G6PDH, diaphorase/resazurin coupled fluorescence, 45 min. AID 1020; in the data active means inhibition above about 50%
PMI act hi M6P: PMI (human) activation, high substrate; activation factor at 20 µM; 190,000 tested, 0.34% active; P34949; coupled PMI enzyme assay, resazurin fluorescence, 20 min; hits give high values; 1 = untreated enzyme, 0 = substrate-free blank;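 active means activation factor of 2 or more at 20 µM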
Target sequence (P34949 whole entry, looked up): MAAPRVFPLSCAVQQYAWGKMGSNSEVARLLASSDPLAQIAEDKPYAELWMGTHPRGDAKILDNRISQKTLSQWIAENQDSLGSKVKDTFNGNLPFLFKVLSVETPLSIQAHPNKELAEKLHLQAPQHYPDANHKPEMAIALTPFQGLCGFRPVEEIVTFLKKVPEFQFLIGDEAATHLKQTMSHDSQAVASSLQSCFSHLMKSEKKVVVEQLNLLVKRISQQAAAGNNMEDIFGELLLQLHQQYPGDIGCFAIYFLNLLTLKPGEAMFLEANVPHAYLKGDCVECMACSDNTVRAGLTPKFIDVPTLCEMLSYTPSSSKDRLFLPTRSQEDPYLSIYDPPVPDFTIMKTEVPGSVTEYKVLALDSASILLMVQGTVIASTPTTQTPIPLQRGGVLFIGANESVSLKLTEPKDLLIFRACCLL
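Technique: Diaphorase-driven resazurin-to-resorufin fluorescence, excitation 544, emission 590 nm | Assay system: Human PMI in coupled enzyme assay | Times: Enzyme reaction with compound 20 min at room temperature | Medium: HEPES-buffered pH 7.4 with magnesium and detergent | Reagent: Mannose-6-phosphate 1.0 mM (near-saturating) plus 0.22 mM NADP+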
Diaph act CS: diaphorase activation or chemical reduction counter-screen; 190,000 tested, 0.005% active; activation factor at 20 µM; Diaphorase/resazurin coupled assay, resorufin fluorescence, 16 min; hits give high values; 1 = vehicle wells, 0 = NADH-free wells;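 active means diaphorase activity raised at least twofold by the compound at 20 µM; inactive means activation factor below 2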
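Assay system: Purified diaphorase enzyme from Clostridium kluyveri | Amount: Enzyme 0.07 U/mL final | Dosing: Compound 20 µM once, DMSO 1% | Timing: 16 min reaction at room temperature | Detection: Fluorescence, excitation 544 nm and emission 590 nm | Evaluation: Higher resorufin formation from activation or reduction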
PMI act: phosphomannose isomerase (human) activation. P34949. purified human PMI, coupled resazurin fluorescence, 20 min; hits give high values; 1 = vehicle control, 0 substrate-free wells. activation factor at 20 µM. 190,000 tested, 0.005% active. AID 1214;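 active means activation factor of 2 or more at 20 µM, relative to plate controls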
* marks the source's active call; other numbers are inactive results.

SMILES	Diaph inh CS	G6PDH counter	PMI act hi M6P	Diaph act CS	PMI act
CC(=O)/C(=N\Nc1ccc(C)cc1)N1CCOCC1	-1	4	2.6*	1	1.5
CC(N1CCOC1=O)S(=O)(=O)c1ccccc1 (stereo not given)	6	-4	2*	0.9	1.6
COCCn1nnnc1C(C(C)C)N1CCSCC1 (stereo not given)	20	20	1.1	0.8	1.2
C(=C\c1ccco1)/C1=NN(c2ccccc2)C(c2ccco2)C1 (stereo not given)	13	-1	2.2*	0.9	1.6
CCOc1ccc(-n2c(=S)sc3c(=O)[nH]c(SCC(=O)N4CCC(C)CC4)nc32)cc1	62*	0	1.1	0.4	0.9
CC(CN(C)Cc1ccccc1)OC(=O)c1cccc(F)c1 (stereo not given)	2	18	2.4*	1	1.6
Cc1ccc(NC(=O)CC(=O)NCCN2CCOCC2)cc1	6	0	0.9	0.9	0.9
NC(=S)N/N=C/c1ccc(-c2cc(Cl)c(Cl)cc2Cl)o1	-4	13	2*	1	1.6
CC(=O)N1C(=S)NC(=O)/C1=C1/C(=O)N(CC(=O)Nc2cccc(C)c2)c2ccccc21	67*	3	0.7	0.3	0.6
COC(=O)c1ccccc1NC(=O)N1CCN(c2ccc(OC)cc2)CC1	7	9	1	0.9	0.9
CC(C)N(CC#CCC1(O)c2ccccc2-c2ccccc21)CCO	60*	17	0.7	0.4	0.6
Cc1ccc(CNc2ccc(O)cc2)cc1	53*	-31	0.7	0.5	0.5
CC(C)/C=N/NC(=O)c1ccc(Cl)cc1	8	-1	1	0.9	1
COc1ccc2oc(=O)c(/C(C)=N/Nc3nc(-c4cc(C)ccc4C)cs3)cc2c1	14	5	2.3*	0.9	1.6
CC(/C=N/n1c(-c2ccc(Cl)cc2)n[nH]c1=S)=C\c1ccco1	53*	-25	0.7	0.5	0.7
O=c1[nH]c2cc3c(cc2cc1C(c1nnnn1C1CCCC1)N1CCCc2ccccc21)OCCO3 (stereo not given)	21	10	0.7	0.8	0.9
CCOc1ccc(CC(=O)C2C(=O)CCCC2=O)cc1OCC	4	12	2.1*	1	1.4
COc1ccccc1NC(=O)CSc1ccc(-c2cccs2)nn1	57*	2	0.9	0.4	0.8
CN(CCOC(=O)c1cccc(F)c1)Cc1ccccc1	10	-5	1.1	0.9	1
Cc1c(Cl)cccc1NS(=O)(=O)c1ccc2c(c1)C1C=CCC1C(c1ccc(C(=O)O)cc1)N2 (stereo not given)	59*	19	1.4	0.4	1.5
COc1cc(CN2CCC(C(=O)N3CCCC(C)C3)CC2)cc(OC)c1O (stereo not given)	19	53*	0.8	0.8	0.8
OCC(CO)(CO)N=Cc1c(O)ccc2ccccc12	57*	34	0.3	0.4	0.6
NC(=O)COc1ncn(-c2ccccc2)n1	13	6	1	0.9	1
O=S(NCc1ccccc1)C12CC3CC(CC(C3)C1)C2 (stereo not given)	4	1	0.9	1	0.9
CCOC(=O)c1cn(-c2c(Cl)cccc2Cl)c2cc(Cl)c([N+](=O)[O-])cc2c1=O	52*	0	1.1	0.5	1.1
SMILES	Diaph inh CS	G6PDH counter	PMI act hi M6P	Diaph act CS	PMI act
Cc1cccc(NC(=O)c2ccc([N+](=O)[O-])s2)c1C	10	4	0.9	0.9	0.8
O=C(O)C1CCCN1S(=O)(=O)c1cccc2nsnc12 (stereo not given)	9	9	1	0.9	1
COCCN(C(=S)Nc1ccccc1OC)C(C)c1cccs1 (stereo not given)	16	-6	1	0.8	0.8
COc1cc(CN2CCC(C(=O)N3CCN(c4ccccc4F)CC3)CC2)cc(OC)c1O	32	54*	0.5	0.7	0.8
Cc1cc(=O)oc2cc(OCC(=O)OC(C)C(=O)NC3CCCC3)ccc12 (stereo not given)	4	-3	1	1	1.1
CO/N=C/c1ccc(Oc2ccc([N+](=O)[O-])cc2[N+](=O)[O-])c(OC)c1	9	10	1	0.9	1
CCn1cc(CCC(=O)O)c(C)n1	-11	1	2.3*	1.1	1.9
COc1ccc(-c2c3c(=O)n(C)c(=O)n(C)c3cn2-c2cc(OC)ccc2OC)cc1	4	-1	0.8	1	1
Cc1csc(NC(=O)C2CCCN(S(=O)(=O)c3ccc(Br)s3)C2)n1 (stereo not given)	11	2	1	0.9	1
Cc1c(N(C(=O)c2ccccn2)C2(C(=O)NC3CCCC3)CCCCC2)c(=O)n(-c2ccccc2)n1C	7	8	1.1	0.9	1
CC(/C=N/n1c(-c2ccco2)n[nH]c1=S)=C\c1ccccc1	50*	-11	0.8	0.5	0.8
COc1ccc(C(=O)N2CCc3ccccc32)cc1	7	-5	1.1	0.9	1.1
O=C1C(=C(O)c2ccccc2)C(=O)c2ccccc21	4	6	1.5	1	1.4
COc1cc(/C=N/NC(=O)C(Cc2c[nH]c3ccccc23)NC(=O)OCC(C)C)cc([N+](=O)[O-])c1OCc1ccccc1 (stereo not given)	71*	15	0.5	0.3	0.9
COc1cccc(CSc2nc3sc(C)c(C)c3c(=O)n2Cc2ccco2)c1	10	8	0.8	0.9	0.7
COc1cc(C2c3c([nH]c(=O)[nH]c3=O)Nc3ccc4ccccc4c32)cc(OC)c1OC (stereo not given)	53*	7	0.6	0.5	0.9
O=C1/C(=C/c2ccco2)SC(=S)N1C1CCS(=O)(=O)C1 (stereo not given)	61*	13	0.5	0.4	0.8
CN(C)/C=C1\Oc2ccc3ccccc3c2C1=O	70*	34	0.2	0.3	0.1
O=C(O)c1cc2nc(-c3ccccc3)cc(C(F)(F)F)n2n1	-2	1	1.1	1	1
Cc1ccc(C)c(N/N=C2\CCCNC2=O)c1	18	-5	2.5*	0.8	1.8
Cc1c(NC(=S)N/N=C/C=C/c2ccc([N+](=O)[O-])cc2)c(=O)n(-c2ccccc2)n1C	21	3	2.1*	0.8	1.5
COc1ccc(/C=C/C(=O)NC(=S)NNC(=O)c2cccnc2)cc1	75*	-32	1.2	0.2	1
S=C1NC2=C(CCCC2=C2SCCCS2)C(c2ccccc2)N1 (stereo not given)	6	1	1	0.9	1
COc1ccc(NC(=O)CSc2nnc(-c3cccs3)n2C)cc1OC	-3	-3	1.1	1	1
CCC(C)NC(=O)C1=C(C)C(=O)OC12CCC(C)CC2 (stereo not given)	11	-12	0.9	0.9	0.9
